The subject of data set [1] is HT-29. Description: Cytotoxicity against human HT-29 cells after 24 hrs by MTT assay. Format: functional, cell-based. To be noted: HT-29, 24 h. The method, boiled down: (§1)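 Colon cancer cells were incubated with the substances for 24 h. Viability was then read by MTT assay 48 h after incubation. IC₅₀ values are mean SD, n ≥ 3.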
For orientation: Tetrazolium assays rely on reduction of a dye to a coloured formazan, in cell work by metabolically active cells.

Data set [2] deals with COLO 205. As to the kind of experiment: Cytotoxicity against human COLO205 cells after 24 hrs by MTT assay. Type of data set: functional, cell-based. As to conditions: COLO 205, 24 h. The method, boiled down: as §1
The subject of data set [3] is HT-29. As to the kind of experiment: Cytotoxicity against human HT-29 cells after 24 hrs by MTT assay in presence of snake venom secretory phospholipase A2. Format: functional, cell-based. As to conditions: HT-29, 24 h.
In data set [4] the test system is COLO 205. Description: Induction of apoptosis in human COLO205 cells assessed as complete cell death at 100 uM. Format: functional, cell-based.
Data set [5] deals with COLO 205. As to the kind of experiment: Induction of apoptosis in human COLO205 cells at 20 uM. Type of data set: functional, cell-based.
A short description of data set [6]: Chemical stability of the compound in presence of snake venom secretory phospholipase A2 after 24 hrs by MALDI-TOF MS analysis. Type of data set: physicochemical. The method, boiled down: (§2)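 Formulated lipid suspensions (extruded through a 100 nm filter) were incubated with purified snake venom sPLA₂ (Agkistrodon piscivorus piscivorus and Naja mossambica mossambica) with stirring at 37 °C. Samples were taken at 2, 24 and 48 h for MALDI-TOF MS. The matrix was DHB and CF₃COONa in methanol with DPPG as internal standard. Hydrolysis was estimated as conversion of the conjugate.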

For data set [7], the system named is secretory phospholipase A2. Description: Chemical stability of the compound in presence of snake venom secretory phospholipase A2 after 48 hrs by MALDI-TOF MS analysis. Type of data set: physicochemical. To be noted: read-out: Stability. In short, it runs like this:
as §2

Active and inactive are the calls of the source. The rule behind the calls is not given here.

In the case of `CCCCC/C=C/C=C1\C(=O)C=C[C@@H]1C/C=C/CCCC(=O)O`, the IC50 turned out to be 1.6 µM in the data set on HT-29 [1] and 4 µM in the data set with COLO 205 [2].
`CCCCC/C=C/C=C1\C(=O)C=C[C@H]1C/C=C/CCCC(=O)O[C@H](COC(=O)CCCCCCCCCCCCCCCCC)COP(=O)([O-])OC[C@@H](O)CO.[Na+]`: the results for the half-maximal inhibitory concentration (IC50) in the data set with HT-29 [1], in the data set with HT-29 [3] and with COLO 205 [2] were 32 µM, 6.4 µM and 17 µM, respectively. Further, the result in the data set on COLO 205 [4] and in the data set on COLO 205 [5] was Active. The Stability result in data set [6] is “Unstable”.
As for `CCCCC/C=C/C=C1\C(=O)C=C[C@H]1C/C=C/CCCC(=O)O[C@H](COCCCCCCCCCCCCCCCCCC)COP(=O)(O)OC[C@@H](O)CO`, the IC50 came to 6 µM in the data set on HT-29 [1], 2.2 µM in the data set on HT-29 [3] and 9 µM in the data set with COLO 205 [2]. Also, the result in the data set on COLO 205 [4] and in the data set with COLO 205 [5] was Active. Further, in data set [7], the remaining at 48 h worked out at 70%.

Usually IC50 stands for the concentration that gives 50% inhibition.

Values taken from ChEMBL document CHEMBL1208725, “Prostaglandin phospholipid conjugates with unusual biophysical and cytotoxic properties” (Bioorg Med Chem Lett, 2010).
